In publication PMC7583042 (Free radical biology & medicine, 2019):
Several values for one entry are separate records, joined by “and”; a condition that tells them apart may be missing. Identical values can stand only once. Entries after “also recorded” stand apart in the source; their conditions may differ. Like-named read-outs stand apart in the source and are kept apart here.

How the values were obtained:
SmTGR WT [1] = molecular target: T1, SmTGR WT (Schistosoma mansoni, UniProt Q962Y6); test: biochemical; format: biochemical
human GR = molecular target: T2, human GR (Homo sapiens, UniProt P00390); test: biochemical; format: biochemical; conditions: for inhibition of Human GR @ 2 mM: 2 mM compound; for Apparent IC50 Human GR: 15 min preincubation with NADPH
T2 sequence (P00390 1-479 isoform P00390-2): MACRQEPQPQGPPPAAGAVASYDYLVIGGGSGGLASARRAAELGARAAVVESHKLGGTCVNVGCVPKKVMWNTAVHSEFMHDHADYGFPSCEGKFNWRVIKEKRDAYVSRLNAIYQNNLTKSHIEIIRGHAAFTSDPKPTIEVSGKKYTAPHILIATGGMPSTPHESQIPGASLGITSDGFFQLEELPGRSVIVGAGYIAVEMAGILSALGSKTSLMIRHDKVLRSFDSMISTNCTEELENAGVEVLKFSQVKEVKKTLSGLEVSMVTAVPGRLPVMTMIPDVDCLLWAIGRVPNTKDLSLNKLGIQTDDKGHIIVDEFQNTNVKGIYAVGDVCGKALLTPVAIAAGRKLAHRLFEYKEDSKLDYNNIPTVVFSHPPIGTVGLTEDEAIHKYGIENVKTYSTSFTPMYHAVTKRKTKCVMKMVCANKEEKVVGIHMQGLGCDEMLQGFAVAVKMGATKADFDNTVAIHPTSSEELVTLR

SmTGR-U597C [2] = molecular target: SmTGR-U597C (Schistosoma mansoni, UniProt Q962Y6); test: biochemical
SmTGR-U597C [3] = test: biochemical; conditions: 15 min
SmTGR WT [4] = molecular target: SmTGR WT (Schistosoma mansoni, UniProt Q962Y6, X597U); format: biochemical; conditions: global fitting of time dependent inactivation
SmTGR-E330A/D334A [5] = molecular target: T3, SmTGR-E330A/D334A (Schistosoma mansoni, UniProt Q962Y6, D334A/E330A); test: Time dependent inactivation of SmTGR-E330A/D334A; format: biochemical; conditions: global fitting of time dependent inactivation
Adult S. mansoni = test: Ex vivo cultured adult worm survival; format: cell-based, Schistosoma mansoni; conditions: ex vivo culture
Procedure, shortened: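 Adult worms were isolated from infected mice and held 24 h in RPMI with 10% fetal calf serum, 10 mM glutamine and 1× penicillin/streptomycin. Test compound was then added to the medium at 10 or 50 μM. Worms were observed daily and scored dead when no movement was seen after several minutes' observation. Percentage dead is reported at 144 h.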

[6] = oQM-thiol adduct formation with Cys and GSH followed by RP-HPLC/MS; format: physicochemical; conditions: pH 7.4, ambient temperature
Procedure, shortened: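 Test compound (1 mM) was incubated alone or with 1 mM Cys and GSH in 5 mM sodium phosphate, pH 7.4 (also pH 8.3), at ambient temperature. Aliquots were injected at time intervals onto C18 RP-HPLC, eluting with a 0–100% acetonitrile gradient in 0.1% formic acid. Peaks were identified by ESI-MS and CID MS/MS (−4.0 kV, m/z 125–2,000, 260 °C capillary).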

Rat TrxR = conditions: ref bioassay AID 588453, cited from earlier work; for IC50: read-out: Apparent IC50 Rat TrxR
[7] = molecular target: human glutathione S-transferase Ω−1 (GSTO1); conditions: ref bioassay AID 66188991; cited from earlier work
[8] = pKa of the amine named in the cell; source not stated; cited from earlier work
SmTGR-E330A/D334A [9] = molecular target: T3, SmTGR-E330A/D334A; test: SmTGR-E330A/D334A mutant inhibition, DTNB assay; format: biochemical
SmTGR WT [10] = format: biochemical, Schistosoma mansoni
SmTGR WT [11] = molecular target: T1, SmTGR WT; test: NADPH oxidase activity of inhibited enzyme; format: biochemical; conditions: 50 μM inhibitor, 30 min, pyrogallol red
Larval S. mansoni = test: Ex vivo cultured larval worm survival; format: cell-based, Schistosoma mansoni; conditions: ex vivo culture
Procedure, shortened: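 Schistosomula were made by mechanical transformation of cercariae shed from infected Biomphalaria glabrata, then isolated on a Percoll gradient. They were cultured 24 h in M-199 with 10% fetal calf serum before test compound was added at 10 μM. Daily observation scored larvae dead when motionless for several minutes. Percentage dead is reported at 120 h.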

[12] = read-out: Apparent IC50 TGR, 15 min preincubation, NADPH present
[13] = read-out: IC50 (Table 2), SmTGR value repeated in Table 2

Structure (SMILES)	Adult S. mansoni (144 h) 10 μM, worms dead (Adult S. mansoni) [% dead]	Adult S. mansoni (144 h) 50 μM, worms dead (Adult S. mansoni) [% dead]	IC50 (Rat TrxR)	Apparent IC50 GSTO1 [7]	pka of the leaving group upon oQM formation [8]	IC50 (SmTGR WT [1]; [12]) [µM]	Apparent IC50 Human GR (human GR)	Apparent IC50 Rat TrxR (Rat TrxR)	other results
Oc1ccc2ccccc2c1CN1CCOCC1 [Compound 1, 1-(Morpholin-4-ylmethyl)-2-naphthol]	8	13	10 µM	not detected; also recorded: inactive	8.3 (morpholine)				IC50 (SmTGR WT [1]): 0.61 ± 0.09 µM; IC50 (human GR): 71 ± 11.7 µM; IC50 (SmTGR-U597C [2]): 100 µM; fold higher apparent IC50 for SmTGR-U597C than for WT (SmTGR-U597C [3]): 200 fold; second order rate constant for inhibition of SmTGR WT (SmTGR WT [4]): 1830 M⁻¹ s⁻¹; second order rate constant for inhibition of SmTGR E330/D334 (SmTGR-E330A/D334A [5]): 1300 M⁻¹ s⁻¹; time to generate comparable amounts of oQM-thiol adduct [6]: 1 h
CN(C)Cc1c(O)ccc2ccccc12 [Compound 4, 1-[(Dimethylamino)methyl]-2-naphthol]	0		31 µM and 31.6 µM	not detected; also recorded: inactive	11 (dimethylamine)				IC50 (SmTGR WT [1]): 11.2 ± 1.9 µM; inhibition of SmTGR WT at pH 6.4 (SmTGR WT [1]; pH 6.4, data not shown): low micromolar range; IC50 (human GR): 1830 µM; IC50 (SmTGR-E330A/D334A [9]): 44 ± 4.9 µM; fold higher inhibitor concentration needed for E330A/D334A than for WT (SmTGR-E330A/D334A [9]; same degree of inhibition): 4 fold; IC50 (SmTGR-U597C [2]): 2000 µM; fold higher apparent IC50 for SmTGR-U597C than for WT (SmTGR-U597C [3]): 200 fold; second order rate constant for inhibition of SmTGR WT (SmTGR WT [4]): 45.8 M⁻¹ s⁻¹; difference in inhibition rate between WT and E330A/D334A (SmTGR WT [10]; compound at 2 μM): about 360 fold; WT inhibited faster than E330A/D334A (SmTGR WT [10]; compound at 20 μM): 3 times; second order rate constant for inhibition of SmTGR E330/D334 (SmTGR-E330A/D334A [5]): 14.7 M⁻¹ s⁻¹; induction of NADPH oxidase activity in the inhibited WT enzyme (SmTGR WT [11]): able to induce; time to generate comparable amounts of oQM-thiol adduct [6]: 24 h
CCOC(=O)N1CCN(Cc2c(O)ccc3ccccc23)CC1 [Compound 2]		5	12.6 µM	inactive		0.65 ± 0.12			IC50 (SmTGR WT [1]; [13]): 0.65 ± 0.12 µM; inhibition of Human GR @ 2 mM (human GR): 35% inhibition @ 2 mM
Oc1ccc2ccccc2c1CN1CCCC1 [Compound 6]		0		inactive	11.2 (pyrolidine)	28.8 ± 5.37	inactive	inactive	
CN(Cc1ccccc1)Cc1c(O)ccc2ccccc12 [Compound 3]	0	24		inactive		0.84 ± 0.03		inactive	IC50 (SmTGR WT [1]; [13]): 0.84 ± 0.03 µM; inhibition of Human GR @ 2 mM (human GR): 20% inhibition @ 2 mM; Larval S. mansoni (120 h) 10 μM, worms dead (Larval S. mansoni): 19% dead
Oc1ccc2ccccc2c1CN1CCCCC1 [Compound 7]					11.2 (piperidine)	57.6 ± 4.57	inactive	inactive	
Oc1ccc2ccccc2c1CN1CC=C(c2ccccc2)CC1 [Compound 5]				inactive		11.9 ± 3.57	inactive	inactive	
